From ChEMBL document CHEMBL4825703, “Investigation of 3-sulfamoyl coumarins against cancer-related IX and XII isoforms of human carbonic anhydrase as well as cancer cells leads to the discovery of 2-oxo-2H-benzo[h]chromene-3-sulfonamide - A new caspase-activating proapoptotic agent” (Eur J Med Chem, 2021)
Calls of active or inactive are those of the source. The rule behind the calls is not given here.

How the values were obtained:
Carbonic anhydrase 9 = Carbonic anhydrase 9 (Homo sapiens, UniProt Q16790); experiment: Inhibition of human carbonic anhydrase 9 assessed as inhibition constant incubated for 15 mins prior to testing by phenol red based stopped-flow CO2 hydration assay
U-87 MG [1] = experiment: Antiproliferative activity against human U-87 MG cells assessed as cell growth inhibition at 30 to 100 uM measured after 24 hrs under CoCl2-induced hypoxic condition by MTT assay; type: functional, cell-based; settings: U-87MG ATCC, dose 30-100 µM
[2] = Antiproliferative activity against human WI-26 AV4 cells assessed as reduction in cell viability measured after 48 hrs by MTT assay; settings: WI-26 AV4, 48 h
A-431 [3] = experiment: Antiproliferative activity against human A-431 cells assessed as cell survival rate at 300 uM measured after 24 hrs under CoCl2-induced hypoxic condition by MTT assay relative to control; type: functional; settings: read-out: Survival
Procedure, shortened: (§1)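 MTT end-point assay. MTT (5 mg/mL in PBS) added for 4 h, formazan dissolved in DMSO, absorbance read at 560 nm. Viability given as % of untreated control (100%); mean ± SEM of three experiments.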

[4] = Antiproliferative activity against human WI-26 AV4 cells assessed as reduction in cell viability measured after 24 hrs by MTT assay; settings: WI-26 AV4, 24 h
A-431 [5] = experiment: Antiproliferative activity against human A-431 cells assessed as reduction in cell viability measured after 72 hrs by MTT assay; settings: A-431, 72 h
[6] = Antiproliferative activity against human WI-26 AV4 cells assessed as reduction in cell viability measured after 72 hrs by MTT assay; settings: WI26VA4, 72 h
RT-4 [7] = experiment: Antiproliferative activity against human RT-4 cells assessed as cell survival rate at 300 uM measured after 24 hrs under CoCl2-induced hypoxic condition by MTT assay relative to control; type: functional; settings: read-out: Survival; procedure, shortened: as §1
hTERT-BJ [8] = experiment: Cytotoxicity against human TERT-Bj-5ta cells assessed as reduction in cell viability at measured after 24 hrs under CoCl2- induced hypoxic condition by MTT assay; type: cell-based
A-431 [9] = experiment: Antiproliferative activity against human A-431 cells assessed as reduction in cell viability measured after 24 hrs by MTT assay; settings: A-431, 24 h
A-431 [10] = experiment: Antiproliferative activity against human A-431 cells assessed as reduction in cell viability measured after 48 hrs by MTT assay; settings: A-431, 48 h
U-87 MG [11] = experiment: Antiproliferative activity against human U-87 MG cells assessed as cell survival rate at 300 uM measured after 24 hrs under CoCl2-induced hypoxic condition by MTT assay relative to control; type: functional, U-87MG ATCC; settings: read-out: Survival; procedure, shortened: as §1
RT-4 [12] = experiment: Antiproliferative activity against human RT-4 cells assessed as cell survival rate at 100 uM measured after 24 hrs under CoCl2-induced hypoxic condition by MTT assay relative to control; type: functional; settings: read-out: Survival; procedure, shortened: as §1
A-431 [13] = experiment: Antiproliferative activity against human A-431 cells assessed as cell survival rate at 100 uM measured after 24 hrs under CoCl2-induced hypoxic condition by MTT assay relative to control; type: functional; settings: read-out: Survival; procedure, shortened: as §1
hTERT-BJ [14] = experiment: Cytotoxicity against human TERT-Bj-5ta cells assessed as reduction in cell viability at 300 uM measured after 24 hrs under CoCl2- induced hypoxic condition by MTT assay relative to control; type: cell-based

Structure (SMILES)	Ki (Carbonic anhydrase 9) [µM]	growth inhibition (GI) (U-87 MG [1])	IC50 [2] [µM]	viability at 300 µM (A-431 [3]) [%]	IC50 [4] [µM]	IC50 (A-431 [5]) [µM]	IC50 [6] [µM]	viability at 300 µM (RT-4 [7]) [%]	Activity (hTERT-BJ [8])	IC50 (A-431 [9]) [µM]	IC50 (A-431 [10]) [µM]	viability at 300 µM (U-87 MG [11]) [%]	viability at 100 µM (RT-4 [12]) [%]	viability at 100 µM (A-431 [13]) [%]	Activity (hTERT-BJ [14]) [%]
NS(=O)(=O)c1cc2cc([N+](=O)[O-])ccc2oc1=O	0.148	inactive													
NS(=O)(=O)c1cc2cc(Br)ccc2oc1=O	0.317	inactive	42.1	39.3	76.6	49.2	21.5	19.7	Non-Toxic	38.4	24.7				
NS(=O)(=O)c1cc2cccc(F)c2oc1=O	0.0411	inactive										57.9			
COc1cccc2oc(=O)c(S(N)(=O)=O)cc12	2.98	inactive													
NS(=O)(=O)c1cc2cc(Cl)cc(Cl)c2oc1=O	0.518	inactive	9.54	2.84	74	35.2	14.3	15.1	Non-Toxic	26.9	20.3	54.1	43.5	38.8	
NS(=O)(=O)c1cc2cc(Cl)ccc2oc1=O	0.177	inactive	45.1	36.5	89.2	57.8	5.87	19.7	Non-Toxic	51.9	29.1				

Further lines, with some results ahead:

Ki (Carbonic anhydrase 9) [µM]	Structure (SMILES)	growth inhibition (GI) (U-87 MG [1])	IC50 [2] [µM]	viability at 300 µM (A-431 [3]) [%]	IC50 [4] [µM]	IC50 (A-431 [5]) [µM]	IC50 [6] [µM]	viability at 300 µM (RT-4 [7]) [%]	Activity (hTERT-BJ [8])	IC50 (A-431 [9]) [µM]	IC50 (A-431 [10]) [µM]	viability at 300 µM (U-87 MG [11]) [%]	viability at 100 µM (RT-4 [12]) [%]	viability at 100 µM (A-431 [13]) [%]	Activity (hTERT-BJ [14]) [%]
0.0474	Cc1ccc2oc(=O)c(S(N)(=O)=O)cc2c1	inactive													
0.0405	COc1ccc2cc(S(N)(=O)=O)c(=O)oc2c1	inactive													
0.0581	COc1ccc2oc(=O)c(S(N)(=O)=O)cc2c1	inactive													70.97
